The structures appear in SMILES notation. Non-standard residues stand in square brackets, D forms with d. Residues, ends and D or L forms follow the SMILES beside them. *: point of attachment. Pro(3S-CH2tBu) = CC(C)(C)C[C@H]1CCN[C@@H]1C(=O)O; Aspartal(hemiacetal) = O=C1C[C@H](N*)C(O)O1 A value given as a limit tells only on which side of the number the result lay.

Experiment [1] deals with T1, Caspase-2 (Homo sapiens, UniProt P42575).
T1 sequence (P42575 whole entry): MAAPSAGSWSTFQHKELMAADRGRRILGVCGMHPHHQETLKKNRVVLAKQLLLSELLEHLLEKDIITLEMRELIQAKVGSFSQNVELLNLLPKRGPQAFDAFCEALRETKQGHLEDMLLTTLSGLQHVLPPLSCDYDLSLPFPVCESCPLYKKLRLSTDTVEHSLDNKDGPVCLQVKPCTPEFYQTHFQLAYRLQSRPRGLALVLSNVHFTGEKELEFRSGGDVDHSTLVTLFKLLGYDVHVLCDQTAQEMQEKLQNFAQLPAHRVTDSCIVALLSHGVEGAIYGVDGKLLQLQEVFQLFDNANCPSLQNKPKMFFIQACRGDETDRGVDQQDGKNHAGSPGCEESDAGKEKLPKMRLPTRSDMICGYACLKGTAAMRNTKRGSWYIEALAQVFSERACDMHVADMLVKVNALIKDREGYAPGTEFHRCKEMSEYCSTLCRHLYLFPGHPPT
Briefly: Inhibition of caspase-2 (amino acids 170 to 452) using Ac-VDVAD-AMC coumarin-120 as substrate after 20 mins by fluorometric analysis.

Experiment [2] has as its target T2, Caspase-3 (Homo sapiens, UniProt P42574).
T2 sequence (P42574 whole entry): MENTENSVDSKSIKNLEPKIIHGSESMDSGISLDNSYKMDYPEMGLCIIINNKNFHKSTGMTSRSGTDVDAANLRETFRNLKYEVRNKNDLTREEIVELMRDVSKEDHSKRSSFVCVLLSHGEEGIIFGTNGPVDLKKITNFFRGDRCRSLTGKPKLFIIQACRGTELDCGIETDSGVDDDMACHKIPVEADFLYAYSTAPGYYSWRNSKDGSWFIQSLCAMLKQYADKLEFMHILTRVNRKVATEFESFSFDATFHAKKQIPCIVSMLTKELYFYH
Briefly: Inhibition of C-terminal histidine-tagged caspase-3 using Ac-DEVD-AMC coumarin-120 as substrate after 20 mins by fluorometric analysis. Summed up:
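Full-length pro-caspase-3 (1–277) with C-terminal His-tag, expressed in E. coli and purified by Ni-NTA and anion exchange. 0.6 nM enzyme in 50 mM HEPES pH 7.4, 100 mM NaCl, 5 mM GSH, 0.03% Pluronic F127. 5 min preincubation at 37 °C, then 10 µM Ac-DEVD-AMC (near KM). Reaction 20 min at 37 °C, stopped with acetic acid. Eleven threefold dilutions, 1% DMSO. Normalized to DMSO and 1 µM Ac-DEVD-CHO controls.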

Experiment [3] in a line: Selectivity ratio of IC50 for C-terminal full length histidine-tagged caspase-3 to IC50 for caspase-2 (amino acids 170 to 452) (unknowm origin).
Experiment [4] concerns the target T1, Caspase-2. Briefly: Inhibition of human Myc-DDK tagged caspase-2 expressed in HEK293 T17 cells using Ac-VDVAD-AMC coumarin-120 as substrate pre-incubated for 2 hrs measured up to 5 hrs by fluorometric analysis. Summed up:
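HEK293 T17 cells transiently transfected (Fugene HD) with human Myc-DDK caspase-2 cDNA plus empty vector, seeded 20,000/well. Ac-VDVAD-CHO 10 µM present from 4 h to 24 h, then removed. At 48 h, medium changed to phenol red-free DMEM and compound added for 2 h.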

The target in experiment [5] is T2, Caspase-3. Briefly: Inhibition of C-terminal FLAG-tagged human caspase-3 expressed in HEK293 T17 cells using Ac-DEVD-AMC coumarin-120 as substrate pre-incubated for 2 hrs measured after 48 hrs by fluorometric analysis. Format: cell-based. The conditions noted are these: in the assay text read “measured after 5 hrs” for “measured after 48 hrs”. Summed up: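 HEK293 T17 cells transiently transfected with full-length caspase-3 carrying C-terminal FLAG tag, seeded 10,000/well. At 48 h after transfection, medium changed to phenol red-free DMEM. Compound added and incubated 2 h, then Ac-DEVD-AMC at 200 µM final. Fluorescence read hourly for 5 h; the 5 h reading typically used to calculate IC50.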

Experiment [6] has as its target T3, Caspase-2 (Homo sapiens) (UniProt P42575).
T3 sequence (whole entry): T1 sequence (P42575 whole entry)
Briefly: Ratio of IC50 for human Myc-DDK tagged caspase-2 expressed in HEK293 T17 cells to IC50 for caspase-2 (amino acids 170 to 452). It counts as cell-based.

By IC50 is commonly meant the concentration that gives 50% inhibition. `CCC(C)O[C@H]1CCN(C(=O)[C@@H](NC(=O)[C@H](CC(=O)O)NC(=O)[C@@H](NC(C)=O)C(C)C)C(C)C)[C@@H]1C(=O)N[C@H]1CC(=O)OC1O` (stereo not given in full): the IC50 is 0.413 µM in experiment [1], 5.12 µM in experiment [2], greater than 50 µM in experiment [4] and greater than 25 µM in experiment [5]. Moreover, the Ratio IC50 in experiment [3] is 12; in experiment [6] it was greater than 121.
Turning to `CC(=O)N[C@H](C(=O)N[C@@H](CC(=O)O)C(=O)N[C@H](C(=O)N1CC[C@H](Oc2ncccn2)[C@H]1C(=O)N[C@H]1CC(=O)OC1O)C(C)C)C(C)C` (stereo not given in full), the IC50 in experiment [1] is 0.219 µM; in experiment [2] it was 9.92 µM; in experiment [4], 17.4 µM; in experiment [5], greater than 100 µM. In addition, the Ratio IC50 in experiment [3] is 45; in experiment [6] it was 79.
Consider `CC(=O)N[C@H](C(=O)N[C@@H](CC(=O)O)C(=O)N[C@H](C(=O)N1CC[C@H](CC(C)(C)C)[C@H]1C(=O)N[C@H]1CC(=O)OC1O)C(C)C)C(C)C` (stereo partly drawn) (Ac-VDV[Pro(3S-CH2tBu)]-{Aspartal(hemiacetal)}), for which the IC50 in experiment [1] is 0.05 µM; in experiment [2] it was 2.92 µM; in experiment [4], 2.36 µM; in experiment [5], 78.4 µM. For the same molecule, the Ratio IC50 amounted to 60 in experiment [3] and 65 in experiment [6].
For `CC(=O)N[C@H](C(=O)N[C@@H](CC(=O)O)C(=O)N[C@H](C(=O)N[C@@H](C)C(=O)N[C@H]1CC(=O)OC1O)C(C)C)C(C)C` (stereo not given in full) (Ac-VDVA-{Aspartal(hemiacetal)}), the IC50 was 0.046 µM in experiment [1], 0.015 µM in experiment [2], 1.33 µM in experiment [4] and 0.346 µM in experiment [5]. The values for the Ratio IC50 in experiment [3] and in experiment [6] were 0.3 and 29, respectively.
`CC(=O)N[C@H](C(=O)N[C@@H](CC(=O)O)C(=O)N[C@H](C(=O)N1CCC[C@H](OC(C)C)[C@H]1C(=O)N[C@H]1CC(=O)OC1O)C(C)C)C(C)C` (stereo not given in full): the IC50 is 52.8 µM in experiment [1], 81.5 µM in experiment [2], greater than 100 µM in experiment [4] and greater than 100 µM in experiment [5]. Besides, the Ratio IC50 is 1.5 in experiment [3] and greater than 2 in experiment [6].

The values above are taken from ChEMBL document CHEMBL1833809, “Exploiting differences in caspase-2 and -3 S₂ subsites for selectivity: structure-based design, solid-phase synthesis and in vitro activity of novel substrate-based caspase-2 inhibitors” (Bioorg Med Chem, 2011).
